Measured values pooled from the literature.
Observed: enzyme activity
Action: inhibitor
CHEK2: Serine/threonine-protein kinase Chk2 (CHEK2, Homo sapiens, UniProt O96017)

Compound | target | assay | conditions | remaining activity [%]
CCCOc1ccc(OC)c(F)c1C(=O)c1ccc(C(=O)N[C@@H]2CNC[C@H]2NC(=O)c2ccc3[nH]ncc3c2)cc1 | CHEK2 |  | 10 µM | 13
Cc1ccc(NC(=O)c2ccc(C)c(C(F)(F)F)c2)cc1C#Cc1nn(C2CCC(O)CC2)c2ncnc(N)c12 (stereo not drawn) | Serine/threonine-protein kinase Chk2 (CHEK2, Homo sapiens, UniProt O96017, I157T) |  | 10 µM | 103
CC(C)(C)c1nc2c(s1)c1nc(N)ncc1c1ccc(NS(=O)(=O)c3c(F)cccc3F)c(F)c12 | CHEK2 | radiometric | 1 µM | 72
Nc1nc(NC2CCCCC2)sc1C(=O)c1ccccc1 | CHEK2 |  | 10 µM | 61
Cc1sc(C(=O)NC2COC2)cc1-n1cc(NC(=O)Nc2c(F)cccc2Cl)cn1 | CHEK2 |  | 10 µM | 95.2
Cc1cnc(NC2CCOCC2)nc1-n1cnc(C(=O)NC(CN)c2cc(F)cc(Cl)c2)c1 (stereo not drawn) | Serine/threonine-protein kinase Chk2 (CHEK2, Homo sapiens, UniProt O96017, R145W) | radiometric | 1 µM | 79
O=C(Nc1cnn(-c2csc(C(=O)NC3COC3)c2)c1)Nc1c(F)cccc1Cl | CHEK2 |  | 5 µM | 91.5
CC(C)(C)C(=O)c1sc(NC2CCCCC2)nc1N | CHEK2 |  | 10 µM | 53
Cn1c(=O)n(-c2ccc(C(C)(C)C#N)cc2)c2c3cc(-c4cnc5ccccc5c4)ccc3ncc21 | CHEK2 |  | 10 µM | 80
CCN(CC)c1ccc(C2=NNC(=O)CC2C)cc1[N+](=O)[O-] (stereo not drawn) | CHEK2 |  | 10 µM | 101
Oc1cccc(-c2nc(N3CCOCC3)c3oc4ncccc4c3n2)c1 | CHEK2 |  | 10 µM | 85
COc1cc(Nc2cnc(C#N)c(O[C@H](C)CN(C)C)n2)ncc1-c1cnn(C)c1 | CHEK2 | radiometric | 10 µM | 31
